From PubChem BioAssay
This is a sample that favours compounds with a hit; in the whole collection about 2.3% have one here.
NPY2 pot ag: NPY-Y2 potentiators or agonists, primary screen, cell-based; AID 1359, 2008; 0.45% of 220,000 active; cells expressing NPY-Y2, potentiator/agonist read-out; activation, % at 3.6 µM; Neuropeptide Y receptor type 2 (Homo sapiens), P49146; in the data active means activation above about 27%;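 further: cells stimulated with NPY near EC25 plus isoproterenol at EC100; 0% = vehicle plus submaximal agonist and 100% = vehicle plus saturating agonist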
NPY Y1 blocker: NPY-Y1 receptor antagonists, primary screen, cell-based | inhibition, % at 3.6 µM | 1% of 200,000 active | HEK293-CNG Y1 cells, membrane potential fluorescence; NPY at EC95, then isoproterenol;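 active means inhibition above the campaign mean inhibition of all tested compounds plus 3 SD, cut at about 20% in these data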;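 further: 0% = DMSO wells given NPY plus isoproterenol and 100% = isoproterenol alone without NPY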
Target sequence (P25929 whole entry, looked up): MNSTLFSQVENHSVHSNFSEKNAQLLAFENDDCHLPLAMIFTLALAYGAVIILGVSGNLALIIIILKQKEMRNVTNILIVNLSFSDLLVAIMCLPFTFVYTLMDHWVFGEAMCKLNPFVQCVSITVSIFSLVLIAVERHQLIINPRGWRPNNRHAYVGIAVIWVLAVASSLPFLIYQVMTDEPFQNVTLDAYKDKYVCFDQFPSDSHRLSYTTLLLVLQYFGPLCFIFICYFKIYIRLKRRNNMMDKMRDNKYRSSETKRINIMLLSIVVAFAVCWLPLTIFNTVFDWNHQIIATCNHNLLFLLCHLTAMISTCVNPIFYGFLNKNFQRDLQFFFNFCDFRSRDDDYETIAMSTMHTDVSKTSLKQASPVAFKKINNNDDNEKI
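Material: HEK293 Y1/CNG channel cell line; also added: NPY (25 nM), isoproterenol (1 µM), Ro 20-1724 (25 µM); doses: one concentration, 3.6 µM, in 0.4% DMSO; schedule: compound incubation 1 h at room temperature, readout 45 min post-stimulation; technique: membrane potential fluorescence; measure: fluorescence ratio normalized to % inhibition between controls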
Calpain2 inh: inhibitors of pig calpain II, primary screen, biochemical, fluorogenic peptide substrate, 1536-well | purified calpain II, 30 min | inhibition, % at 16 µM | AID 1236, 2008 | 0.37% of 220,000 active;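 active means inhibition above about 50%, limit read from the data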
NPY-Y2 antag: NPY-Y2 receptor antagonists, primary screen, cell-based. AID 793, 2007. NPY-Y2 expressing cells, antagonist mode. inhibition, % at 2.7 µM. 0.99% of 140,000 active. Neuropeptide Y receptor type 2 (Homo sapiens), P49146; in the data active means inhibition above about 17%;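 further: 0% = vehicle with agonist challenge and 100% = reference antagonist with challenge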
TbHK1 inh: Trypanosoma brucei hexokinase 1 inhibitors, primary screen, biochemical, G6PDH-coupled NADH absorbance, MLSCN library. AID 1430, 2008. recombinant TbHK1, G6PDH-coupled NADH A340. hexokinase 1 [Trypanosoma brucei]. inhibition, % at 10 µM. 0.11% of 220,000 active;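 active means inhibition of 50% or more in the single-dose primary screen; inactive means inhibition below 50%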
NPY1 pot ag: NPY-Y1 receptor potentiators or agonists, primary screen, cell-based; Neuropeptide Y receptor type 1 (Homo sapiens), P25929; NPY-Y1 expressing cells, potentiator/agonist activation; activation, % at 3.6 µM; 0.37% of 220,000 active; in the data active means activation above about 33%, passing the limit was not always enough;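 further: cells stimulated with NPY at EC10 then isoproterenol at EC100; 0% = low agonist plus stimulus and 100% = saturating agonist plus stimulus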
An asterisk follows results filed as active; nt = no result shown.

SMILES	NPY2 pot ag	NPY Y1 blocker	Calpain2 inh	NPY-Y2 antag	TbHK1 inh	NPY1 pot ag
O=C(Nc1nccs1)c1ccc(S(=O)(=O)NCC2CCCCC2)cc1	29.4	-15.7	-28.8	3.8	1.5	42.1*
CC(C)(C)n1nnnc1C(c1cccs1)N(Cc1ccccc1)Cc1ccco1 (configuration not stated)	-9.8	26.9*	0.1	19.6*	9.9	-10.1
c1ccc2c(c1)oc1c(NCc3ccc4c(c3)OCO4)ncnc12	-18.8	5.8	6.2	17.8*	1.9	-32.4
CC1CCN(S(=O)C23CC4CC(CC(C4)C2)C3)CC1 (configuration not stated)	-1.0	2.9	56.4*	nt	4.4	7.2
Cc1cnc(C(=O)Nc2cccc3ncccc23)cn1	5.9	0.2	nt	1.8	1.3	8.5
O=C(C1=C[C@@H](c2ccc(Br)cc2)C[C@@H](OCCCCO)O1)N1CCN(Cc2ccccc2)CC1	-20.5	-2.5	-12.3	nt	-13.7	-24.1
Cc1cc(C)c(NC(=S)N(CCCN2CCN(C)CC2)Cc2cccs2)c(C)c1	-8.0	0.8	15.5	nt	0.1	-1.6
CCCOc1ccccc1Cn1c(=O)oc2ccc(C)cc21	-28.9	20.3*	-0.6	21.0*	12.0	-42.5
O=C(c1ccccn1)N(Cc1ccco1)C1(C(=O)NC2CCCC2)CCCCC1	-6.8	34.4*	8.3	52.8*	-5.4	0.2
CCCCC(=O)Nc1ccc(C(=O)c2ccccc2)cc1	-12.2	9.6	52.5*	nt	5.0	-8.3
O=C(NC1CCCCC1)C(c1ccc2ncccc2c1)N(Cc1ccccc1)C(=O)c1cccs1 (configuration not stated)	-27.4	24.0*	-18.9	24.7*	-9.7	-1.5
c1ccc(CC2CCN(C(c3cccs3)c3nnnn3C3CCCC3)CC2)cc1 (configuration not stated)	0.5	-3.5	10.0	5.3	3.8	4.1
C[C@@H]1C=C[C@](Cc2ccccc2)(C(=O)NCCc2c[nH]c3ccccc23)N1C(=O)c1ccccc1	-0.5	34.6*	-9.8	18.6*	3.4	-29.9
CCN(CC)S(=O)(=O)c1cccc(NC(=O)COc2ccc(C#N)cc2OC)c1	-13.6	16.7	4.6	2.1	9.0	-37.3
CC(=O)c1cccc(NC(=O)C2CCCN(S(=O)(=O)c3cccc4cccnc34)C2)c1 (configuration not stated)	-3.5	0.8	-6.2	1.2	-0.1	-6.1
O=C(Nc1ccc(Cl)c(Cl)c1)Nc1nnc(CSc2ccccc2)s1	3.2	4.8	-1.8	2.1	4.8	1.4
COc1ccc(OCC(O)Cn2c(=N)n(Cc3ccccc3)c3ccccc32)cc1 (configuration not stated)	30.4	32.8*	20.9	31.7*	-0.1	5.1
CCC(C)OC(=O)C[N+](C)(C)CCOC1CC2CCC1(C)C2(C)C (configuration not stated)	-3.2	21.4*	-16.7	nt	15.1	-25.0
COCCn1c(=O)[nH]c2cc(C(=O)NCC3CCCO3)ccc2c1=O (configuration not stated)	11.9	-2.5	-21.5	-0.7	1.3	74.1*
O=C(CNC(=O)c1ccccc1)NCc1ccc(Cl)cc1	-7.5	1.3	-1.8	nt	-1.4	-6.5
CN1c2ccccc2-c2nc3ccccc3n2C1c1ccccn1 (configuration not stated)	5.0	-0.7	-483.2	2.2	-3.9	-1.1
COc1ccc2nc(NC(=O)CN(c3ccc(C)cc3)S(=O)(=O)c3c(C)nn(C)c3C)sc2c1	44.8*	-14.4	-61.4	-9.4	-20.5	55.1*
CC(O)CNCc1ccccc1C(F)(F)F (configuration not stated)	4.5	3.0	-20.0	nt	-10.4	-2.9
